Results on ten compounds are retold here after ChEMBL document CHEMBL1155880, “Slow self-activation enhances the potency of viridin prodrugs” (J Med Chem, 2008).

For data set [1], the system named is A549. In words: Antiproliferative activity against human A549 cells after 48 hrs by SRB method. Type of data set: functional, cell-based. Particulars: A549, 48 h.
Data set [2] relates to A549. In words: Cellular uptake in human A549 cells at 10 uM by FACS relative to initial rate. Type of data set: ADME, cell-based. As to conditions: a549, 10 µM. In short, it runs like this: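 A549 cells incubated with 10 μM NBD-labelled compound for varying times, then detached with trypsin and analysed by FACS. Fluorescence over time is expressed as relative cellular fluorescence: the geometric mean of exposed cells divided by the geometric mean of unexposed cells.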

The nature of data set [3]: Chemical stability assessed as half-times of wortmannin formation at pH 6.8 in phosphate buffer saline. The class given is physicochemical. The gist of the method:
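Compounds were incubated at 1.5 mM Wm equivalents in PBS, pH 6.8, 37°C. Wm (or NBD-Wm) formation was followed by reverse-phase C18 HPLC with methyl-4-hydroxybenzoate as internal standard. For NBD derivatives, 10% acetonitrile and 5% DMSO were added to keep the released product in solution. Half-lives of formation were derived from this.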

The compound `COC[C@H]1OC(=O)c2coc3c2[C@@]1(C)C1=C(C3=O)[C@@H]2CCC(=O)[C@@]2(C)C[C@H]1OC(=O)CCCCN(C)c1ccc([N+](=O)[O-])c2nonc12` came in with an IC50 in data set [1] of 12.2 µM. This compound showed a Drug uptake in data set [2] of 1.
The compound `COC[C@H]1OC(=O)/C(=C\N(C)CCCCCC(=O)O)C2=C(O)C(=O)C3=C([C@H](OC(=O)CCCCN(C)c4ccc([N+](=O)[O-])c5nonc45)C[C@]4(C)C(=O)CC[C@@H]34)[C@]21C` registered an IC50 in data set [1] of 3.85 µM. In addition, the Drug uptake in data set [2] came to 0.187. Also, the Activity in data set [3] was determined as 8 h.
In the case of `COC[C@H]1OC(=O)/C(=C\NCCCCCC(=O)O)C2=C(O)C(=O)C3=C([C@H](OC(=O)CCCCN(C)c4ccc([N+](=O)[O-])c5nonc45)C[C@]4(C)C(=O)CC[C@@H]34)[C@]21C`, the IC50 in data set [1] worked out at 48.7 µM. Also, in data set [2], the Drug uptake came out at 0.0271. Also, the Activity in data set [3] is over 100 h.
As for `COC[C@H]1OC(=O)/C(=C\N(C)CCCCCC(=O)O)C2=C(O)C(=O)C3=C([C@H](OC(C)=O)C[C@]4(C)C(=O)CC[C@@H]34)[C@]21C`, the IC50 in data set [1] was 0.96 µM. In addition, in data set [3], the Activity was found to be 8.7 h.
Compound `COC[C@H]1OC(=O)/C(=C\N(C)c2ccncc2)C2=C(O)C(=O)C3=C([C@H](OC(=O)CCCCN(C)c4ccc([N+](=O)[O-])c5nonc45)C[C@]4(C)C(=O)CC[C@@H]34)[C@]21C` registered an IC50 in data set [1] of 9.99 µM. Further, the Drug uptake in data set [2] came to 1.199. The Activity in data set [3] is 1.87 h.
In data set [1], `COC[C@H]1OC(=O)/C(=C\NCCCCC(NC(C)=O)C(=O)O)C2=C(O)C(=O)C3=C([C@H](OC(C)=O)C[C@]4(C)C(=O)CC[C@@H]34)[C@]21C` (stereo partly drawn) returned an IC50 of 29.8 µM. Moreover, the Activity in data set [3] is over 100 h.
As to `COC[C@H]1OC(=O)/C(=C\N2CCCC2C(=O)O)C2=C(O)C(=O)C3=C([C@H](OC(C)=O)C[C@]4(C)C(=O)CC[C@@H]34)[C@]21C` (stereo partly drawn), it took 1.79 µM to reach half-maximal inhibition in data set [1] (IC50). For the same compound, in data set [3], the Activity worked out at 9.9 h.
As for `COC[C@H]1OC(=O)/C(=C\N(C)c2ccncc2)C2=C(O)C(=O)C3=C([C@H](OC(C)=O)C[C@]4(C)C(=O)CC[C@@H]34)[C@]21C`, half-maximal inhibition in data set [1] (IC50) was put at 9.86 µM. The compound further returned a Drug uptake in data set [2] of 1. Moreover, the Activity in data set [3] is 2.3 h.
In data set [1], `COC[C@H]1OC(=O)/C(=C\NCCCCC(=O)O)C2=C(O)C(=O)C3=C([C@H](OC(C)=O)C[C@]4(C)C(=O)CC[C@@H]34)[C@]21C` registered an IC50 of 27.9 µM. Besides, the Activity in data set [3] is over 100 h.
Consider `COC[C@H]1OC(=O)c2coc3c2[C@@]1(C)C1=C(C3=O)[C@@H]2CCC(=O)[C@@]2(C)C[C@H]1OC(C)=O` [WORTMANNIN], for which 11.4 µM corresponded to half-maximal inhibition in data set [1] (IC50).
